Source: ChEMBL document CHEMBL1153755, “Convenient synthesis and antimicrobial evaluation of some novel 2-substituted-3-methylbenzofuran derivatives” (2009)
≈ marks a conversion by molar mass, not a printed value.

How the values were obtained:
Type in all cases: functional
Aspergillus niger [1] = experiment: Antifungal activity against Aspergillus niger at 100 ug after 24 to 48 hrs by diffusion agar technique; conditions: read-out: IZ
Outline: (§1)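 Fungal isolates (RCMB collection) are seeded into malt extract agar (pH 5.4) and tested by hole-plate diffusion. Each 1 cm well receives 100 μL of a 5 mg/ml DMSO solution, with DMSO as control. Plates sit 1 h at 4 °C, then incubate at 28 °C. Zone diameter is measured after 24-48 h. Terbinafin is the standard.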

Aspergillus niger [2] = experiment: Antimicrobial activity against Aspergillus niger by serial dilution technique
Bacillus subtilis [3] = experiment: Antibacterial activity against Bacillus subtilis at 100 ug after 24 to 48 hrs by diffusion agar technique; conditions: read-out: IZ
Outline: (§2)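 Hole-plate agar diffusion on nutrient agar (pH 6.2) seeded with the bacterial isolate (RCMB collection). 1 cm wells hold 100 μL of compound at 5 mg/ml in DMSO; DMSO-filled wells serve as controls. Plates are held 1 h at 4 °C, then incubated at 37 °C. Inhibition zone diameter is read after 24-48 h. Amoxicilline is the reference.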

Aspergillus fumigatus [4] = experiment: Antifungal activity against Aspergillus fumigatus at 100 ug after 24 to 48 hrs by diffusion agar technique; conditions: read-out: IZ; outline: as §1
Staphylococcus aureus [5] = experiment: Antibacterial activity against Staphylococcus aureus at 100 ug after 24 to 48 hrs by diffusion agar technique; conditions: read-out: IZ; outline: as §2
Candida albicans [6] = experiment: Antifungal activity against Candida albicans at 100 ug after 24 to 48 hrs by diffusion agar technique; conditions: read-out: IZ; outline: as §1
[7] = test system: Syncephalastrum racemosum; experiment: Antifungal activity against Syncephalastrum racemosum at 100 ug after 24 to 48 hrs by diffusion agar technique; conditions: read-out: IZ; outline: as §1
Penicillium italicum [8] = experiment: Antifungal activity against Penicillium italicum at 100 ug after 24 to 48 hrs by diffusion agar technique; conditions: read-out: IZ; outline: as §1
Bacillus subtilis [9] = experiment: Antimicrobial activity against Bacillus subtilis by serial dilution technique
Escherichia coli = experiment: Antibacterial activity against Escherichia coli at 100 ug after 24 to 48 hrs by diffusion agar technique; conditions: read-out: IZ; outline: as §2
Candida albicans [10] = experiment: Antimicrobial activity against Candida albicans by serial dilution technique
Staphylococcus aureus [11] = experiment: Antimicrobial activity against Staphylococcus aureus by serial dilution technique
Pseudomonas aeruginosa = experiment: Antibacterial activity against Pseudomonas aeruginosa at 100 ug after 24 to 48 hrs by diffusion agar technique; conditions: read-out: IZ; outline: as §2
Aspergillus fumigatus [12] = experiment: Antimicrobial activity against Aspergillus fumigatus by serial dilution technique
[13] = test system: Syncephalastrum racemosum; experiment: Antimicrobial activity against Syncephalastrum racemosum by serial dilution technique
Penicillium italicum [14] = experiment: Antimicrobial activity against Penicillium italicum by serial dilution technique

`CCO/C=C(\C#N)C(=O)c1oc2ccccc2c1C` gave a zone of inhibition at 100 µg/disc (Aspergillus niger [1]) of 18 mm, an MIC (Aspergillus niger [2]) of 250 µg/mL (≈ 979 µM) and a zone of inhibition at 100 µg/disc (Bacillus subtilis [3]) of 7 mm. It also gave a zone of inhibition at 100 µg/disc (Aspergillus fumigatus [4]) of 19 mm, a zone of inhibition at 100 µg/disc (Staphylococcus aureus [5]) of 13 mm and a zone of inhibition at 100 µg/disc (Candida albicans [6]) of 10 mm. For the same compound, the zone of inhibition at 100 µg/disc [7] was 22 mm and the zone of inhibition at 100 µg/disc (Penicillium italicum [8]) was 10 mm.
In the case of `Cc1c(-c2cc(N)n(-c3ccccc3)n2)oc2ccccc12`, the zone of inhibition at 100 µg/disc (Aspergillus niger [1]) is reported as 7 mm, the zone of inhibition at 100 µg/disc (Bacillus subtilis [3]) is reported as 25 mm and the zone of inhibition at 100 µg/disc (Aspergillus fumigatus [4]) is reported as 10 mm. For the same compound, the MIC (Bacillus subtilis [9]) was 250 µg/mL (≈ 864 µM), the zone of inhibition at 100 µg/disc (Escherichia coli) was 5 mm and the zone of inhibition at 100 µg/disc (Staphylococcus aureus [5]) was 4 mm. The zone of inhibition at 100 µg/disc (Candida albicans [6]) was 9 mm.
Work on `Cc1c(C(=O)/C(C#N)=N/Nc2ccc(Cl)cc2)oc2ccccc12` yielded an MIC (Candida albicans [10]) of 250 µg/mL (≈ 740 µM), a zone of inhibition at 100 µg/disc (Staphylococcus aureus [5]) of 5 mm and a zone of inhibition at 100 µg/disc (Candida albicans [6]) of 16 mm.
`Cc1c(C(=O)NN/C=C(\NNC(=O)c2oc3ccccc3c2C)c2ccccc2)oc2ccccc12` showed an MIC (Staphylococcus aureus [11]) of 500 µg/mL (≈ 1040 µM), a zone of inhibition at 100 µg/disc (Pseudomonas aeruginosa) of 6 mm and a zone of inhibition at 100 µg/disc (Bacillus subtilis [3]) of 14 mm. For the same compound, the zone of inhibition at 100 µg/disc (Escherichia coli) was 5 mm and the zone of inhibition at 100 µg/disc (Staphylococcus aureus [5]) was 15 mm.
With `Cc1c(C(=O)NN/C=C(\NNC(=O)c2oc3ccccc3c2C)c2ccc(Cl)cc2)oc2ccccc12` the zone of inhibition at 100 µg/disc (Aspergillus niger [1]) was 5 mm, the zone of inhibition at 100 µg/disc (Bacillus subtilis [3]) was 4 mm and the zone of inhibition at 100 µg/disc (Aspergillus fumigatus [4]) was 10 mm. For the same compound, the zone of inhibition at 100 µg/disc (Escherichia coli) was 3 mm, the MIC (Aspergillus fumigatus [12]) was 500 µg/mL (≈ 971 µM) and the zone of inhibition at 100 µg/disc (Staphylococcus aureus [5]) was 4 mm. The zone of inhibition at 100 µg/disc [7] was 6 mm.
`Cc1c(C(=O)/C(C#N)=N/O)oc2ccccc12` was tested, and the zone of inhibition at 100 µg/disc (Aspergillus niger [1]) was 12 mm, the zone of inhibition at 100 µg/disc (Bacillus subtilis [3]) was 20 mm and the zone of inhibition at 100 µg/disc (Aspergillus fumigatus [4]) was 8 mm. For the same compound, the MIC (Bacillus subtilis [9]) was 125 µg/mL (≈ 548 µM), the zone of inhibition at 100 µg/disc (Escherichia coli) was 8 mm and the zone of inhibition at 100 µg/disc (Staphylococcus aureus [5]) was 15 mm. The zone of inhibition at 100 µg/disc (Candida albicans [6]) was 18 mm.
`Cc1ccc(N/N=C(\C#N)C(=O)c2oc3ccccc3c2C)cc1` showed an MIC (Candida albicans [10]) of 50 µg/mL (≈ 158 µM), a zone of inhibition at 100 µg/disc (Bacillus subtilis [3]) of 6 mm and a zone of inhibition at 100 µg/disc (Aspergillus fumigatus [4]) of 12 mm. For the same compound, the zone of inhibition at 100 µg/disc (Staphylococcus aureus [5]) was 4 mm and the zone of inhibition at 100 µg/disc (Candida albicans [6]) was 20 mm.
Compound `Cc1c(-c2n[nH]cc2C#N)oc2ccccc12` has an MIC [13] of 50 µg/mL (≈ 224 µM), a zone of inhibition at 100 µg/disc (Aspergillus niger [1]) of 6 mm and a zone of inhibition at 100 µg/disc (Bacillus subtilis [3]) of 18 mm. It also gave a zone of inhibition at 100 µg/disc (Aspergillus fumigatus [4]) of 20 mm, a zone of inhibition at 100 µg/disc (Staphylococcus aureus [5]) of 10 mm and a zone of inhibition at 100 µg/disc (Candida albicans [6]) of 12 mm. The zone of inhibition at 100 µg/disc [7] was 30 mm.
`Cc1c(C(=O)NNC(=O)c2oc3ccccc3c2C)oc2ccccc12` gave an MIC [13] of 50 µg/mL (≈ 144 µM), a zone of inhibition at 100 µg/disc (Aspergillus niger [1]) of 13 mm and a zone of inhibition at 100 µg/disc (Bacillus subtilis [3]) of 12 mm. It also gave a zone of inhibition at 100 µg/disc (Aspergillus fumigatus [4]) of 4 mm, a zone of inhibition at 100 µg/disc (Staphylococcus aureus [5]) of 3 mm and a zone of inhibition at 100 µg/disc (Candida albicans [6]) of 6 mm. The MIC (Penicillium italicum [14]) was 50 µg/mL (≈ 144 µM), the zone of inhibition at 100 µg/disc [7] was 18 mm and the zone of inhibition at 100 µg/disc (Penicillium italicum [8]) was 12 mm.
`Cc1c(C(=O)Nc2ccccc2C(=O)O)oc2ccccc12` gave an MIC [13] of 250 µg/mL (≈ 847 µM), a zone of inhibition at 100 µg/disc (Bacillus subtilis [3]) of 12 mm and a zone of inhibition at 100 µg/disc (Staphylococcus aureus [5]) of 3 mm. The zone of inhibition at 100 µg/disc [7] was 22 mm and the zone of inhibition at 100 µg/disc (Penicillium italicum [8]) was 13 mm.
Compound `Cc1c(-c2nc3ccccc3c(=O)o2)oc2ccccc12` has an MIC [13] of 250 µg/mL (≈ 902 µM), a zone of inhibition at 100 µg/disc (Aspergillus niger [1]) of 5 mm and a zone of inhibition at 100 µg/disc (Pseudomonas aeruginosa) of 8 mm. It also gave a zone of inhibition at 100 µg/disc (Bacillus subtilis [3]) of 8 mm, a zone of inhibition at 100 µg/disc (Aspergillus fumigatus [4]) of 8 mm and a zone of inhibition at 100 µg/disc (Staphylococcus aureus [5]) of 4 mm. For the same compound, the zone of inhibition at 100 µg/disc (Candida albicans [6]) was 7 mm, the zone of inhibition at 100 µg/disc [7] was 18 mm and the zone of inhibition at 100 µg/disc (Penicillium italicum [8]) was 6 mm.
`CC1(C)S[C@@H]2[C@H](NC(=O)[C@H](N)c3ccc(O)cc3)C(=O)N2[C@H]1C(=O)O` [AMOXICILLIN] showed a zone of inhibition at 100 µg/disc (Pseudomonas aeruginosa) of 20 mm, a zone of inhibition at 100 µg/disc (Bacillus subtilis [3]) of 25 mm and a zone of inhibition at 100 µg/disc (Escherichia coli) of 30 mm. For the same compound, the zone of inhibition at 100 µg/disc (Staphylococcus aureus [5]) was 30 mm.
`CN(C/C=C/C#CC(C)(C)C)Cc1cccc2ccccc12` [TERBINAFINE] showed a zone of inhibition at 100 µg/disc (Aspergillus niger [1]) of 25 mm, a zone of inhibition at 100 µg/disc (Aspergillus fumigatus [4]) of 30 mm and a zone of inhibition at 100 µg/disc (Candida albicans [6]) of 30 mm. For the same compound, the zone of inhibition at 100 µg/disc [7] was 35 mm and the zone of inhibition at 100 µg/disc (Penicillium italicum [8]) was 20 mm.
